Each compound was assayed against Melanocortin receptor 3 (Mus musculus, UniProt P33033) (assay: Agonist activity at mouse MC3 receptor expressed in HEK293 cells after 6 hrs by cAMP-based beta-galactosidase reporter gene assay).
Melanocortin receptor 3, sequence (P33033 whole entry): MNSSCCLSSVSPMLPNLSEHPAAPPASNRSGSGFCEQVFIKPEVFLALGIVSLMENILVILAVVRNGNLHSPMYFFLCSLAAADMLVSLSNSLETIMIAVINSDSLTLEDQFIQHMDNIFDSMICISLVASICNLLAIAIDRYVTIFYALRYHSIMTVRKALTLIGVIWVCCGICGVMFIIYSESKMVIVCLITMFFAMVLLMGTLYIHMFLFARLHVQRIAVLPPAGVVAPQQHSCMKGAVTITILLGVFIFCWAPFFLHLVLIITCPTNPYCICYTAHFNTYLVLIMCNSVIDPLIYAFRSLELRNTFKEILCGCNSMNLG
Format: functional, cell-based
Outline: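 HEK-293 cells stably expressing the mouse receptor, kept in DMEM with 10% fetal calf serum, transfected with CRE/β-galactosidase reporter. Efficacy is relative to NDP-MSH on the same plate. EC50 is the mean of duplicate wells from three or more independent experiments, fitted by nonlinear least squares.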
`C[C@@H]1NC(=O)[C@H](CC(N)=O)NC(=O)[C@H](Cc2c[nH]c3ccccc23)N2C[C@H](CCCCN)NC(=O)[C@@H](CSCC2=O)NC(=O)[C@@H](Cc2ccccc2)NC(=O)[C@H](Cc2cnc[nH]2)NC(=O)[C@@H](NC(=O)[C@@H](N)Cc2ccc(O)cc2)CSSC[C@@H](C(=O)N[C@@H](Cc2ccc(O)cc2)C(N)=O)NC(=O)[C@H](Cc2ccccc2)NC1=O` showed an EC50 of 2540 nM. `C[C@@H]1NC(=O)[C@H](CC(N)=O)NC(=O)[C@H](Cc2c[nH]c3ccccc23)N2C[C@H](CCCN=C(N)N)NC(=O)[C@@H](CSCC2=O)NC(=O)[C@@H](Cc2ccccc2)NC(=O)[C@H](Cc2cnc[nH]2)NC(=O)[C@@H](NC(=O)[C@@H](N)Cc2ccc(O)cc2)CSSC[C@@H](C(=O)N[C@@H](Cc2ccc(O)cc2)C(N)=O)NC(=O)[C@H](Cc2ccccc2)NC1=O` showed an EC50 of 324 nM. `C[C@@H]1NC(=O)[C@H](CC(N)=O)NC(=O)[C@H](Cc2ccc3ccccc3c2)N2C[C@H](CCCNC(=N)N)NC(=O)[C@@H](CSCC2=O)NC(=O)[C@@H](Cc2ccccc2)NC(=O)[C@H](Cc2cnc[nH]2)NC(=O)[C@@H](NC(=O)[C@@H](N)Cc2ccc(O)cc2)CSSC[C@@H](C(=O)N[C@@H](Cc2ccc(O)cc2)C(N)=O)NC(=O)[C@H](Cc2ccccc2)NC1=O` gave an EC50 of 200 nM. In the case of `C[C@@H]1NC(=O)[C@H](CC(N)=O)NC(=O)[C@H](Cc2c[nH]c3ccccc23)N2C[C@H](CCCNC(=N)N)NC(=O)[C@@H](CSCC2=O)NC(=O)[C@@H](Cc2ccccc2)NC(=O)[C@@H]2CCCN2C(=O)[C@@H](NC(=O)[C@@H](N)Cc2ccc(O)cc2)CSSC[C@@H](C(=O)N[C@@H](Cc2ccc(O)cc2)C(N)=O)NC(=O)[C@H](Cc2ccccc2)NC1=O`, the EC50 is reported as 1900 nM. For `C[C@@H]1NC(=O)[C@H](CC(N)=O)NC(=O)[C@H](Cc2c[nH]c3ccccc23)N2C[C@H](CCCN=C(N)N)NC(=O)[C@@H](CSCC2=O)NC(=O)[C@@H]2CCCN2C(=O)[C@H](Cc2cnc[nH]2)NC(=O)[C@@H](NC(=O)[C@@H](N)Cc2ccc(O)cc2)CSSC[C@@H](C(=O)N[C@@H](Cc2ccc(O)cc2)C(N)=O)NC(=O)[C@H](Cc2ccccc2)NC1=O`, the EC50 was 10300 nM. `C[C@@H]1NC(=O)[C@H](CC(N)=O)NC(=O)[C@H](Cc2ccc(-c3ccccc3)cc2)N2C[C@H](CCCN=C(N)N)NC(=O)[C@@H](CSCC2=O)NC(=O)[C@@H](Cc2ccccc2)NC(=O)[C@H](Cc2cnc[nH]2)NC(=O)[C@@H](NC(=O)[C@@H](N)Cc2ccc(O)cc2)CSSC[C@@H](C(=O)N[C@@H](Cc2ccc(O)cc2)C(N)=O)NC(=O)[C@H](Cc2ccccc2)NC1=O` gave an EC50 of 230 nM. With `C[C@@H]1NC(=O)[C@H](CC(N)=O)NC(=O)[C@H](Cc2c[nH]c3ccccc23)N2C[C@H](CCCNC(=N)N)NC(=O)[C@@H](CSCC2=O)NC(=O)[C@@H](Cc2ccc(I)cc2)NC(=O)[C@H](Cc2cnc[nH]2)NC(=O)[C@@H](NC(=O)[C@@H](N)Cc2ccc(O)cc2)CSSC[C@@H](C(=O)N[C@@H](Cc2ccc(O)cc2)C(N)=O)NC(=O)[C@H](Cc2ccccc2)NC1=O` the EC50 was 49 nM. Work on `C[C@@H]1NC(=O)[C@H](CC(N)=O)NC(=O)[C@H](Cc2c[nH]c3ccccc23)N2C[C@H](CCCNC(=N)N)NC(=O)[C@@H](CSCC2=O)NC(=O)[C@@H](Cc2ccccc2)NC(=O)[C@H](Cc2ccccc2)NC(=O)[C@@H](NC(=O)[C@@H](N)Cc2ccc(O)cc2)CSSC[C@@H](C(=O)N[C@@H](Cc2ccc(O)cc2)C(N)=O)NC(=O)[C@H](Cc2ccccc2)NC1=O` yielded an EC50 of 4500 nM. `C[C@@H]1NC(=O)[C@H](CC(N)=O)NC(=O)[C@H](Cc2c[nH]c3ccccc23)N2C[C@H](CCCCNC(=N)N)NC(=O)[C@@H](CSCC2=O)NC(=O)[C@@H](Cc2ccccc2)NC(=O)[C@H](Cc2cnc[nH]2)NC(=O)[C@@H](NC(=O)[C@@H](N)Cc2ccc(O)cc2)CSSC[C@@H](C(=O)N[C@@H](Cc2ccc(O)cc2)C(N)=O)NC(=O)[C@H](Cc2ccccc2)NC1=O` showed an EC50 of 1830 nM.
